Measurements taken from the EternaBench riboswitch data.

Tested on: MS2 coat protein
Experiment: apparent Kd, MS2 coat protein; higher = weaker binding; RNA-MaP array; FMN 200 µM where present
Method in brief: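 Stalled E. coli RNA polymerase transcribed the designs on Illumina sequencing-chip clusters. SNAP-549-labelled MS2 coat protein was titrated from 0.7 or 1.5 nM, doubling to 3 µM, without and then with constant ligand, in 100 mM Tris-HCl pH 7.5, 80 mM KCl, 4 mM MgCl2, BSA, DTT, yeast tRNA and Tween-20. Per-cluster binding curves were fitted to green signal normalised to red-channel RNA signal and control-cluster median Fmax. The apparent Kd is the median of the filtered fits.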

[1] = designed as: OFF switch for flavin mononucleotide, no ligand
[2] = ligand present: flavin mononucleotide, designed as: OFF switch for flavin mononucleotide
[3] = designed as: ON switch for flavin mononucleotide, no ligand
[4] = ligand present: flavin mononucleotide, designed as: ON switch for flavin mononucleotide

Sequence | apparent Kd [1] [nM] | apparent Kd [2] [nM] | apparent Kd [3] [nM] | apparent Kd [4] [nM]
UAUUAGUGAGGAUAUGAGUCGUAGAACAAUAGUACUACGUCUCAGAAGGUACAUGAGGAUCACCCAUGUUUCUC | 20 | 23.8 | – | –
UUACUCAUGUAAGGAUAUGCAGCCGAAACGGCUGCAGAAGGUACUAUAAUACAUGAGGAUCACCCAUGUAAAAUAAAUAAAGUC | – | – | 26.1 | 16.9
AAUUAUUUACAGAAGGAGUAAGAUUUUGUAUUACUAGGAUAUGUUAACAUGAGGAUCACCCAUGUGUUUGUAGGUUUUUUAUGU | 12.2 | 8.54 | – | –
CUUUUGUGAGGAUAUUGGUAGUAAAUGAAUAAAAUUAUUACCGAGAAGGUACAUGAGGAUCACCCAUGUUCCUC | 19.4 | 27.9 | – | –
CGCAUACUAGGAUAUACAUGAGGAUCACCCAUGUCGCCGGGCCCACUCAUACUAAAACGUAGAAGGAGUUUGCC | 18.5 | 18.8 | – | –
UUUUAGGGAGGAUAUACAUUUUUUUUAUUAUCCUCAUUAAUACAUGAGGAUCACCCAUGUAGAAGGCCCAUUUU | 39.2 | 164 | – | –
UUUGAGUGAGGAUAUUGCACCUCUGGGUCACCUCAGAGGUUUGAGAAGGCACAUGAGGAUCACCCAUGUUCCGC | 19.7 | 32.2 | – | –
UAUGUUUUAGGAUAUUGUACUGCUGACAUGAGGAUCACCCAUGUAUGCUAACUCGGUUGUCGAGAAGGAGAAUAUG | 59.4 | 44.2 | – | –
CCUAGUUGGUAAGGAUAUCCUACACUAUUCUGACCCGUGCAGGCUACAUGAGGAUCACCCAUGUGGGAGAAGGUGCGUCAACGU | 12.6 | 11.8 | – | –
AUAUAGCGAGGAUAUACAUGAGGAUCACCCAUGUGGUAGUAGAUACGGUAGAGCUAGUGUAGAAGGCGCUAUGA | 463 | 160 | – | –
AGACCGCUACGCCGGUUUCACGCACAGGAUAUGCGGUUACAUGAGGAUCACCCAUGUGGCCAUGUGCAGAAGGGUGGUUCGUUA | – | – | 36.1 | 11.5
CUGAUGUGAGGAUAUCGGACUACGGCCAGGCCGCUAGCAUACGAGAAGGCACAUGAGGAUCACCCAUGUGAGAA | 13.3 | 42.7 | – | –
CCAGAGACAUAAGGAUAUCGAGUGGAAUACACUCGAGAAGGUAUGUGAAAACAUGAGGAUCACCCAUGUGAUCAAUACUCUGGA | – | – | 19.4 | 20.2
AGCUACGUUUCGUAGCAGUGUCAUCGAGAAGGCCCUUACGUGACAACAUGAGGAUCACCCAUGUGGGAGGAUAUCGAUGAUACA | – | – | 11.8 | 11.5
GGUUAUUGCAAGGAUAUGCUUAUUUGAGAAAUUGCAGAAGGUGCAACAUGAGGAUCACCCAUGUUGGAUGGGUU | 65.2 | 278 | – | –
UGAUCGAAAGAUCAUAGAUUCUGCUAGGAUAUGCAGAAGUUGCGCUUUACAUGAGGAUCACCCAUGUAGAAGGAGUAGAGUCUA | 6.59 | 6.78 | – | –
CAGCACUAUCGAGAGGAUAUGCGGUGAUGGACAUGAGGAUCACCCAUGUUAGCGGUAGCAUCACGGCAGAAGGCUCUGCUGCUGC | – | – | 28.8 | 19.9
CUUUUGUGAGGAUAUCAGUGGUAAAACAAUAGUAUUACUACUGAGAAGGCACAUGAGGAUCACCCAUGUUCCUC | 47.1 | 304 | – | –
ACGGCCUUACAUGAGGAUCACCCAUGUGAGUAUGGAGUUACACAGGAUAUCCGCGUGGCAGGCAAGGAGAAGGGUGUAUUAGGA | – | – | 70 | 21.9
GCAGCACAGAUUUACAUGAGGAUCACCCAUGUCUAUUAAGAUGAGGAUAUGCAUCGAAUGAAGUUGCAGAAGGCAUUGUGCUGC | – | – | 6.77 | 5.78
AUAUCAAGCAAGGAUAUGCAAAUGGUUAUUUAUGCAGAAGGUGCAACAUGAGGAUCACCCAUGUUUCUGGGUUU | 64.4 | 101 | – | –
UUCGCUGUGGUGUGGCGAGGCUCGUAAGAAGGGUGAUGCACAUGAGGAUCACCCAUGUAAGCCUUACAGGAUAUUGCUAGCCGA | – | – | 539 | 195
CGAGAUCUUGAGAAGGCAUAAUAUAUAAUACCACAUGUUUACAUGAGGAUCACCCAUGUUUCCAAUGAGGAUAUCAGGAUUUCG | 19.6 | 14.8 | – | –
CCGUCGCUUAGCGCUCCUCAUACAUGAGGAUCACCCAUGUACAGAAGGCGGAGGGCCAGGCCCACCGAGGAUAUGUAAGUGUGA | 73 | 73.2 | – | –

Sequence | apparent Kd [1] [nM] | apparent Kd [2] [nM] | apparent Kd [3] [nM] | apparent Kd [4] [nM]
GCAGCACAGUUUUACAUGAGGAUCACCCAUGUCUAUUGAGAUGAGGAUAUGCAUCGAAUGAAGUUGCAGAAGGCAUUGUGCUGC | – | – | 11.2 | 6.46
AUACCUUAUGAGAAGGCGAUCAUGAAACAUGAUCGAGGAUAUCAUGUAAACAUGAGGAUCACCCAUGUAUGGGUAUUAUGGUAC | – | – | 28.4 | 9.72
AAUAACAGAGGAUAUACUGUUUUAUGUAUUUAUUAUUUUAAACAUGAGGAUCACCCAUGUAGAAGGCUGAGUAA | 24.6 | 23.4 | – | –
AACUGUCUAAAGGAUAUGCUGGAUUAAUAUCUGGCAGAAGGUUGGACAUGAGGAUCACCCAUGUAAAUACUACC | 21.6 | 70.1 | – | –
UUUCAGUCAGGAUAUCGUUAAUUUAAUUGUUUGUAUUAGUUCGAGAAGGGACAUGAGGAUCACCCAUGUACUCU | 19.6 | 20 | – | –
GGCCCGCGCGUGAGGAUAUGCUGAUACUAGGAUCAGCAGAAGGCACAUGAGGAUCACCCAUGUCCAACUUGUCU | 28.9 | 36.4 | – | –
AGAUGGCGAGGAUAUACAUGAGGAUCACCCAUGUGAAGAUAAAGAGUGAGGAAGAAAAGUAGAAGGCGCUGUCA | 123 | 506 | – | –
AUCAGCUCGUCAGGAUAUACUUCACUGCGUCAGCAGUGUGGUAAGAUCACAUGAGGAUCACCCAUGUAGAAGGGACGAGCUGAU | 6 | 8.71 | – | –
AAAUUUAACGAAGGAUAUGCUAACAUGAGGAUCACCCAUGUGUGCUUUGUGUUGCUGAAAUUGGAGCAGAAGGUCGUAUACAUA | 95.4 | 145 | – | –
GCGGUACAUGAGGAUCACCCAUGUCAGGAUAUCCGCUGUUUGUCGAUUGGCAGGCGGUGGAGAAGGGACCUCGC | 97.5 | 98.5 | – | –
UCUGUUUUGCGAGGAUAUCGACCAUUCCUCUUAACAUGAGGAUCACCCAUGUGCUAAUCCUACAACGAGAAGGCGCUCAUACUC | 250 | 348 | – | –
UUGGACGUCAUAGGAUAUGUAGGAUAUUCCUACAUGAGGAUCACCCAUGUUGACAUGGAAGAAGGACAGAAGGACGAUGUCCAU | – | – | 665 | 10.7
UACUUGUCAGGAUAUCUUACAUUAACAUCGUAGUUACAAUUGGAGAAGGGACAUGAGGAUCACCCAUGUUUGGC | 25.8 | 34.5 | – | –
GGAAUGUCGGGAGGAUAUCCAAAUGUAUACAUAGGAGAAGGCCCGCACAUGAGGAUCACCCAUGUAAUAACGCGUGGCAUCAAC | 82.8 | 119 | – | –
GCCAUCGCAUGAGGAUAUGCUCCGGUUUCCGGAGCAGAAGGCAUGUCGUAAGACAUGAGGAUCACCCAUGUAGUUAAGAUGGCA | – | – | 1100 | 54.7
CUUUUAUUGGUCCAUUUUUUCUACAUGAGGAUCACCCAUGUGCAGGAUAUCGUGAUUAUUAUCAACGAGAAGGGCAGAUUCACG | 29.8 | 78.4 | – | –
CGAUAUUAUAGAGGAUAUGUUUAACAUGAGGAUCACCCAUGUGAGGUGGAAUUAAUGUAUUACUUACAGAAGGCUAUACAAUCG | 316 | 432 | – | –
UUGGACGUCGUAGGAUUUGUAGGAUAUUCCUACAUGAGGAUCACCCAUGUUGACAUGGAAGAAGGACAGAAGGACGAUGUCCAU | – | – | 87.3 | 5.51
GUCGUGUUAGGAUAUGGCGGCGGCGGCGUUUGUUGUUGUUGUUAGAAGGAACAUGAGGAUCACCCAUGUAUGAC | 43.4 | 119 | – | –
UAAGUACAGAAGUACUCCGGGUCCAGAAGGGACAUGAGGAUCACCCAUGUACCGUUGAUUGCUUGUCAGGAUAUGGACCCGGCC | 6.83 | 25.7 | – | –
UCGCGGGAGCAGAAGGGAUAGGCCUAUUGUCGUGAGGUCUACACUUAACAUGAGGAUCACCCAUGUCAGGAUAUGCCCACGCGA | 4.68 | 4.64 | – | –
UGGUACUACGGAGGAUAUCAUGUAGAUACAUGAGGAUCACCCAUGUCGAUGGAGACAUCGGAGAUUGAGAAGGCCGUAGUACCU | – | – | 610 | 29.4
UUAAUGAUGUUAGGAUAUACAUGAGGAAUCCUCGUAGAAGGAACAUGACAUGAGGAUCACCCAUGUAACGCUCCGUAGAGCGUA | – | – | 70.2 | 94.3
GGGCGUUGGGAGAAGGUACAUUAAAUUAGUUUAACAUGAGGAUCACCCAUGUAAGGAUAUCCCAUCGUGUAAUAUUAUACAGCC | 11 | 13.8 | – | –
